In brackets after ≈: the same amount, converted by molar mass.
Assays:
[1] = test system: Mycobacterium tuberculosis; test: Antitubercular activity against Mycobacterium tuberculosis H37Rv ATCC 27294 expressing the green fluorescence protein assessed as inhibition of bacterial growth by measuring GFP fluorescence incubated for 5 days by fluorescence based plate reader analysis; assay type: functional, organism-based; conditions: H37Rv ATCC 27294, 120 h
In short: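 H37Rv-GFP was grown 14 days in 7H9/OADC/Tween/glycerol/hygromycin, washed, and seeded at ~3×10^6 CFU/mL. Compounds were given as 10-point 2-fold series starting at 20 or 1 µM, in 1% DMSO final. Plates ran 5 days at 37°C, 5% CO2, with rifampicin 1 µg/mL as positive control. GFP fluorescence was read and IC50 taken from a 4-parameter sigmoid fit.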

[2] = test system: Mycobacterium tuberculosis; test: Antitubercular activity against Mycobacterium tuberculosis H37Rv ATCC 27294 expressing the green fluorescence protein infected in mouse RAW264.7 cells assessed as inhibition of bacterial growth pre-infected with cell followed by compound addition and measured after 5 days by Hoechst 33342 staining based analysis; assay type: functional, organism-based; conditions: H37Rv ATCC 27294, RAW264.7, 120 h
In short: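 RAW 264.7 cells, passages 2-9, were infected with washed H37Rv-GFP at MOI 20 for 2 h at 37°C with shaking. Cells were washed and plated at 20,000/well over 2-fold compound dilutions for 5 days. Nuclei were stained with 5 µM Hoechst (final) and 3 fields/well imaged. Four parameters (cell count, bacterial area, area per infected cell, infected-cell ratio) were each fitted by 4-parameter sigmoid, and the IC50s averaged.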

[3] = Metabolic stability in human liver microsome assessed as phase I mediated metabolite formation by measuring half-life; assay type: ADME; conditions: microsomes
[4] = Metabolic stability in mouse liver microsome assessed as phase I mediated metabolite formation by measuring half-life; assay type: ADME; conditions: microsomes
[5] = Solubility of the compound at pH 7.4; assay type: physicochemical; conditions: buffer
[6] = Solubility of the compound at pH 2.1; assay type: physicochemical; conditions: buffer

| Structure (SMILES) | IC50 [1] | IC50 [2] | t1/2 [3] | t1/2 [4] | solubility [5] | solubility [6] |
| --- | --- | --- | --- | --- | --- | --- |
| NNC(=O)c1ccncc1 [ISONIAZID] | 400 nM | 350 nM | – | – | – | – |
| COc1cc(NC(=O)c2cc3sc(N4CCCCC4)nc3s2)cc(OC)c1 | > 20000 nM | > 20000 nM | 24.5 min | 33.6 min | – | – |
| COc1ccc(NC(=O)c2cc3sc(N4CCC(F)(F)CC4)nc3s2)cc1 | 1100 nM | 330 nM | – | – | – | – |
| COc1ccc(NC(=O)c2cc3sc(N4CCNCC4)nc3s2)cc1 | 13700 nM | 2100 nM | – | – | – | – |
| Cc1nc2cc(NC(=O)c3cc4sc(N5CCC(CO)CC5)nc4s3)ccc2o1 | 500 nM | 230 nM | – | – | – | – |
| Cc1nc2cc(NC(=O)c3cc4sc(N(C)CCO)nc4s3)ccc2o1 | 880 nM | 1300 nM | > 60 min | 37.7 min | 4.5 µg/mL (≈ 11.6 µM) | 20.6 µg/mL (≈ 53 µM) |
| O=C(Nc1ccc(-c2ccc(F)cc2)nc1)c1cc2sc(NCCN3CCOCC3)nc2s1 | 4600 nM | 370 nM | – | – | 0.57 µg/mL (≈ 1.18 µM) | > 50 µg/mL |
| COc1ccc(-c2ccc(NC(=O)c3cc4sc(NCCN5CCOCC5)nc4s3)cc2)nc1 | 1350 nM | 190 nM | < 30 min | < 30 min | 0.2 µg/mL (≈ 0.404 µM) | > 50 µg/mL |
| O=C(Nc1ccc(O)cc1)c1cc2sc(N3CCCCC3)nc2s1 | 4800 nM | 2750 nM | – | – | – | – |
| Cc1nc2cc(NC(=O)c3cc4sc(NCCN5CCOCC5)nc4s3)ccc2o1 | 1350 nM | 470 nM | > 60 min | > 60 min | 2.1 µg/mL (≈ 4.73 µM) | 37.1 µg/mL (≈ 83.6 µM) |
| COc1ccc(NC(=O)c2cc3sc(N4CCOCC4)nc3s2)cc1 | 1100 nM | 210 nM | 57.6 min | > 60 min | – | – |
| COc1ccc(NCc2cc3sc(N4CCCCC4)nc3s2)cc1 | > 20000 nM | > 20000 nM | – | – | – | – |
| Cc1nc2cc(NC(=O)c3cc4sc(N5CCC(O)CC5)nc4s3)ccc2o1 | 640 nM | 460 nM | > 60 min | > 60 min | 2.4 µg/mL (≈ 5.79 µM) | 9.7 µg/mL (≈ 23.4 µM) |
| O=C(Nc1ccc(-c2ccc(F)nc2)cc1)c1cc2sc(NCCN3CCOCC3)nc2s1 | 610 nM | 100 nM | 25.1 min | 45.6 min | 1.1 µg/mL (≈ 2.27 µM) | 1.5 µg/mL (≈ 3.1 µM) |
| COc1ccc(C(=O)Nc2cc3sc(N4CCCCC4)nc3s2)cc1 | > 20000 nM | > 20000 nM | – | – | – | – |

— ChEMBL document CHEMBL5223075, “Discovery of thienothiazolocarboxamide analogues as novel anti-tubercular agent” (Bioorg Med Chem, 2020)
